Source: PubChem BioAssay
T cruzi intra: inhibitors of intracellular Trypanosoma cruzi, primary screen, cell-based, plate reader, single point, set 2; activity score (inhibition), % at 5.01 µM; intracellular Trypanosoma cruzi in host cells; 22,000 tested, 4.9% active; in the data active means activity score above about 55%;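 further: parasites and compound incubated about four days before reading; 0% = median of neutral control wells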
A1 apoptosis 2: A1 inhibitors via caspase activation, primary screen, cell-based, luminescence, HTS, two replicates; MEF A1-2A-BIM cells, caspase-Glo luminescence, 3 h; percent of clofoctol response, DMSO zero; caspase activation, % (concentration not given with the values); 24,000 tested, under 10 active; in the data active means caspase activation above about 5.9%
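System: mouse embryonic fibroblasts co-expressing A1 and BIM (A1-2A-BIM), primed for A1 dependence; amount: 2500 cells/well; doses: 50 nL pinned compound; schedule: cells settled overnight, compound exposure 3 h at 37 °C, 5% CO2; detection: Caspase-Glo 3/7 luminescence, 1 h at room temperature; read-out: Caspase-3/7 activation, seen as rise in luminescence signal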
INS-1E ATP HTS: protection of INS-1E cells from cytokine death, primary screen, ATP luminescence, single point; 20,000 tested, 0.1% active; protection from cytokine-induced ATP loss, % at 10 µM; INS-1E cytokine-induced death, 48 h; normalised: neutral wells 0, positive control 100;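 active means mean replicate protection from cytokine-induced ATP loss at least 50% and at least 75% of replicates each reaching 50%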
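Assay system: INS-1E rat cells / Quantity: 8000 cells per well / Medium: RPMI without phenol red, 5% FBS / Probe or stimulus: three-cytokine cocktail (IFN-γ, TNF-α, IL-1β) / Dosing: one compound concentration, pin transfer / Timing: 48 h co-treatment, 10 min post-lysis read / Technique: CellTiter-Glo luminescence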
* = called active by the depositor; ? = inconclusive; nt = no result given. The entries come from a sample that favours hits as a whole.

SMILES	T cruzi intra	A1 apoptosis 2	INS-1E ATP HTS
C[C@@H]1CN([C@H](C)CO)C(=O)c2cc(NC(=O)NC3CCCCC3)ccc2O[C@@H]1CN(C)Cc1ccc2c(c1)OCO2	-16	0	1
C[C@H]1CN([C@@H](C)CO)C(=O)c2cc(NS(=O)(=O)c3ccc(Cl)cc3)ccc2O[C@@H]1CN(C)Cc1ccc(C(F)(F)F)cc1	58*	-1	-23
C[C@@H]1CCCCO[C@H](CN(C)C(=O)Nc2ccc(C(F)(F)F)cc2)[C@@H](C)CN([C@H](C)CO)C(=O)c2cc(NC(=O)Nc3ccc(F)cc3)ccc2O1	65*	0	-16
Cc1noc(C)c1NC(=O)Nc1ccc2c(c1)CC(=O)N([C@@H](C)CO)C[C@H](C)[C@@H](CN(C)C(=O)Nc1ccccc1)O2	-28	nt	9
C[C@H]1CN([C@@H](C)CO)C(=O)Cc2cc(NC(=O)Nc3ccc(C(F)(F)F)cc3)ccc2O[C@H]1CN(C)S(=O)(=O)c1ccc(F)cc1	31	-2	-13
O=C(CCCCCCC(=O)Nc1ccccc1O)N/N=C/c1ccccc1	nt	0	nt
C[C@@H]1CCCCO[C@H](CN(C)Cc2ccc(C(F)(F)F)cc2)[C@@H](C)CN([C@H](C)CO)C(=O)c2cc(NC(=O)Nc3ccc(F)cc3)ccc2O1	71*	nt	7
Cc1cc(C(=O)Nc2cccc3c2O[C@H](CN(C)Cc2ccc(C(=O)Nc4ccccc4N)cc2)[C@H](C)CN([C@H](C)CO)C3=O)n(C)n1	63*	-1	0
CNC[C@@H]1Oc2ccc(NC(=O)Nc3ccc(OC)cc3)cc2CC(=O)N([C@@H](C)CO)C[C@H]1C	nt	0	nt
CC1(C)[C@H]2CC=C(/C=N\NC(=O)c3ccccn3)[C@@H]1C2	-1	-1	-6
C[C@H]1CN([C@@H](C)CO)C(=O)CCCn2nncc2CO[C@@H]1CN(C)Cc1ccc(C(F)(F)F)cc1	52	0	nt
CNC[C@@H]1Oc2c(NC(=O)Nc3ccc(F)cc3)cccc2C(=O)N([C@H](C)CO)C[C@H]1C	-34	?	9
C[C@@H]1CN([C@H](C)CO)C(=O)c2cc(NC(=O)Nc3ccc(C(F)(F)F)cc3)ccc2O[C@@H]1CN(C)C(=O)Nc1ccc(C(F)(F)F)cc1	41	nt	-15
C[C@@H]1CN([C@@H](C)CO)C(=O)c2cc(NS(=O)(=O)c3ccc(F)cc3)ccc2O[C@@H](C)CCCCO[C@@H]1CN(C)C(=O)Cc1ccccc1	nt	-1	nt
C[C@@H]1CN([C@H](C)CO)C(=O)Cc2cc(NS(=O)(=O)c3ccc(Cl)cc3)ccc2O[C@@H]1CN(C)Cc1ccc2c(c1)OCO2	60*	nt	-11
Cc1ccc(S(=O)(=O)Nc2ccc3c(c2)CC(=O)N([C@@H](C)CO)C[C@@H](C)[C@H](CN(C)Cc2ccc(C(F)(F)F)cc2)O3)cc1	nt	0	nt
C[C@H]1CN([C@@H](C)CO)C(=O)Cc2cc(NS(=O)(=O)c3ccc(Cl)cc3)ccc2O[C@@H]1CN(C)C(=O)NC1CCCCC1	-50	0	36
C[C@@H]1CN([C@H](C)CO)C(=O)c2cccc(NC(=O)C3CC3)c2O[C@H]1CN(C)Cc1ccc(Oc2ccccc2)cc1	63*	nt	-56
C[C@H]1CN([C@@H](C)CO)C(=O)CCCn2cc(nn2)CO[C@@H]1CN(C)Cc1ccc(Oc2ccccc2)cc1	32	0	nt
C[C@H]1CN([C@@H](C)CO)C(=O)c2cccc(NC(=O)c3ccncc3)c2O[C@H]1CN(C)Cc1ccc(Oc2ccccc2)cc1	82*	-1	-16
C[C@@H]1CN([C@@H](C)CO)C(=O)c2cc(NC(=O)NC3CCCCC3)ccc2O[C@H]1CN(C)C(=O)Nc1cccc2ccccc12	-3	-1	-2
C[C@@H]1CN([C@@H](C)CO)C(=O)Cc2cc(NS(=O)(=O)c3ccc(Cl)cc3)ccc2O[C@H]1CN(C)Cc1ccc(Oc2ccccc2)cc1	nt	1	nt
COc1ccc(NC(=O)Nc2ccc3c(c2)C(=O)N([C@H](C)CO)C[C@H](C)[C@@H](CN(C)Cc2ccccc2)O3)cc1	-16	nt	nt
Cc1ccc(S(=O)(=O)N(C)C[C@@H]2Oc3c(NC(=O)c4ccc(-c5nccs5)cc4)cccc3C(=O)N([C@H](C)CO)C[C@@H]2C)cc1	71*	0	3
CCOc1cc(/C=N/NC(=O)CCCCCCC(=O)OC)ccc1O	-3	nt	6
SMILES	T cruzi intra	A1 apoptosis 2	INS-1E ATP HTS
COc1ccc(NC(=O)Nc2ccc3c(c2)C(=O)N([C@@H](C)CO)C[C@@H](C)[C@H](CN(C)Cc2ccc(C(F)(F)F)cc2)OCCCC[C@@H](C)O3)cc1	nt	1	nt
Cc1ccc(S(=O)(=O)Nc2ccc3c(c2)CC(=O)N([C@H](C)CO)C[C@H](C)[C@H](CN(C)Cc2ccc(-c4ccccc4)cc2)O3)cc1	8	nt	-4
C[C@H](CO)N1C[C@H](C)[C@H](CN(C)S(=O)(=O)c2cccc(F)c2)Oc2ncc(-c3cc4ccccc4o3)cc2C1=O	64*	-1	-22
C[C@H](CO)N1C[C@H](C)[C@H](CN(C)Cc2ccncc2)Oc2ncc(-c3cc4ccccc4o3)cc2C1=O	40	nt	nt
Cc1ccc(S(=O)(=O)Nc2ccc3c(c2)CC(=O)N([C@H](C)CO)C[C@H](C)[C@@H](CN(C)Cc2ccc(C(=O)Nc4ccccc4N)cc2)O3)cc1	nt	-1	nt
C[C@@H]1CN([C@@H](C)CO)C(=O)Cc2cc(NC(=O)Nc3ccc(C(F)(F)F)cc3)ccc2O[C@@H]1CN(C)S(=O)(=O)c1ccc(F)cc1	81*	nt	-4
C[C@H](CO)N1C[C@H](C)[C@@H](CN(C)Cc2ccc(Oc3ccccc3)cc2)Oc2ccc(NC(=O)Nc3cccc4ccccc34)cc2CC1=O	nt	-1	nt
C[C@@H]1CN([C@H](C)CO)C(=O)Cc2cc(NS(=O)(=O)c3ccccc3)ccc2O[C@@H]1CN(C)Cc1ccc(Oc2ccccc2)cc1	71*	-1	-23
NC(=O)COc1ccccc1/C=N/NC(=O)c1cccc(C(=O)NO)c1	-11	1	1
Cc1noc(C)c1S(=O)(=O)Nc1ccc2c(c1)CC(=O)N([C@@H](C)CO)C[C@@H](C)[C@@H](CN(C)Cc1ccc(C(F)(F)F)cc1)O2	34	-1	-10
